OX1R antag-1 – blocks the human orexin 1 receptor; AID 434989; 0.43% of 330,000 active; CHO/OX1R cells, Fluo-8 calcium fluorescence, orexin A; O43613; inhibition, % at 5 µM;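 active = inhibition above its plate's threshold, mean inhibition of all tested compounds on the plate plus 3 SD, cut at about 37% in these data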
Target sequence (O43613 whole entry, looked up): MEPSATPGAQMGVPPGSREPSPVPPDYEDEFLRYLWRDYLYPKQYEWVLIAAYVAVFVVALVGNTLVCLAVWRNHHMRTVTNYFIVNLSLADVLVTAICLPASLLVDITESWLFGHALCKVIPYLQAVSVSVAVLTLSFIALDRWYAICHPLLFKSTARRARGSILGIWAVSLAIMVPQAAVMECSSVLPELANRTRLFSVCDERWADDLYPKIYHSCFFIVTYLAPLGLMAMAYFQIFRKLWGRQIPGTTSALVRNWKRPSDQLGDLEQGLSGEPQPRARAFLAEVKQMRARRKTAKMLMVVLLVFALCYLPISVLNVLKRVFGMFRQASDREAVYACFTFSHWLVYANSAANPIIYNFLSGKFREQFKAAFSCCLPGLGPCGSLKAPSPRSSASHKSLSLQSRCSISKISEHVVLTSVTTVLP
GPR7 antagonist – human neuropeptides B/W receptor 1 antagonism; GPR7-expressing cells, fluorescence antagonist assay; inhibition, % at 4.4 µM; 1.1% of 290,000 active; AID 1861; in the data active = inhibition above about 16%, passing the limit was not always enough;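 note: cells stimulated with the agonist NPW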
Target sequence (P48145 whole entry, looked up): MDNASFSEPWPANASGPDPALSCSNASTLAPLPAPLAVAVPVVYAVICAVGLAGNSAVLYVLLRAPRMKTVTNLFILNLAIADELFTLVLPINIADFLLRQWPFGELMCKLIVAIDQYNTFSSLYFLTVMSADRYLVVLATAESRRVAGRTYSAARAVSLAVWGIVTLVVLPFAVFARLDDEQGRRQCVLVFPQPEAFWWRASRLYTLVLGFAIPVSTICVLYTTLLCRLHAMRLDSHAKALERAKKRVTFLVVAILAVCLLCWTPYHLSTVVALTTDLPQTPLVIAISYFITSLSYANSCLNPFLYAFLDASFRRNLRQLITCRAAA
TAAR1 agonist – agonists of human TAAR1. CHO RD-HGA16 TAAR1, Fluo-8 calcium fluorescence; vehicle wells 0%, saturating PEA agonist 100%. 0.99% of 360,000 active. Q96RJ0. activation, % at 3 µM;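 active = activation above the mean activation of all test compounds in the run plus 3 SD, cut at about 38% in these data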
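test system = CHO RD-HGA16 cells carrying human TAAR1 plus Gα16 | schedule = 17-24 h seeding, 75 min 37 °C dye, 30 min RT | compound dosing = 3 µM single concentration | control set = DMSO and PEA EC100 | replicates = n 1 | signal = Fluo-8 fluorescence, 5 s baseline then 140 s kinetic read | measure = percent activation vs PEA EC100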
OX1R antag-2 – OX1R (human) antagonism | 1.8% of 330,000 active | AID 485270 | OX1R-expressing cells, FRET antagonist read-out | inhibition, % at 6.6 µM | O43613; in the data active = inhibition mostly above about 38%, no sharp cut-off; inactive = mostly below about 40%
TAAR1 antagonist – human TAAR1 antagonism. CHO RD-HGA16 TAAR1, Fluo-8 calcium fluorescence, antagonist. Q96RJ0. 1.5% of 360,000 active. inhibition, % at 3 µM. AID 624466;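 active = inhibition above a per-plate cutoff, the mean inhibition of test compounds on that plate plus 3 SD, cut at about 49% in these data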
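System: CHO RD-HGA16 cells bearing hTAAR1. Reagent: EC80 β-phenethylamine stimulus. Schedule: seeding 17-24 h prior, 75-min 37 °C, 30-min RT dye loading. Signal: Fluo-8 intracellular calcium dye fluorescence, real-time kinetic reads. Read-out: % inhibition from peak post-agonist over basal fluorescence ratio. Benchmarks: vehicle wells and EC80 agonist wells. Replicates: n of 1.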
CHO parental Ca – signal in parental CHO cells, OX1R antagonist counter-screen | AID 463079 | inhibition, % at 5.6 µM | 0.63% of 330,000 active | parental CHO-K1, ATP-induced calcium, Fluo-8 fluorescence;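 active = inhibition above that plate's mean sample inhibition plus 3 SD, cut at about 26% in these data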
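Material – parental CHO cells · Reagent – ATP stimulus · Compound – single nominal dose of 5.6 µM per compound · Detection – Fluo-8 fluorescence · Read-out basis – percent inhibition of calcium signal · Controls – ATP-challenged DMSO wells low, unchallenged DMSO wells high · Repeats – no replicates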
Each line names hits and unclear results; the compound was inactive in the other large screens. In the library only some 4.5% were active in any assay of this set; here they are far more common.

CC(=O)Nc1ccc(S[C@@H](CCN2CC[C@H](C(C)(C)C)CCC2=O)c2ccccc2)cc1	TAAR1 antagonist 49 (no result: GPR7 antagonist)
CCC(=O)Nc1ccc2nc3c(=O)[nH]c(=S)[nH]c3nc2c1	OX1R antag-2 65
O=C(COC(=O)c1ccccc1Cc1ccccc1)Nc1ccc(SC(F)F)cc1	CHO parental Ca 42.0
O=C(Nc1ccccc1N1CCOCC1)c1ccc(Br)o1	none
COc1ccc(CNC(=O)c2csc(Cc3ccccc3)n2)cc1	none
Cc1nc(N2CCN(c3ccccn3)CC2)c2c(C)c(C(=O)Nc3c(F)cc(F)cc3Br)sc2n1	TAAR1 antagonist 57
CC1CCC(C(C)C)C(OC(=O)Cn2c(-c3ccc(Cl)cc3)[n+](C)c3ccccc32)C1 (centres undefined)	GPR7 antagonist 60.3
COc1ccc(C2=C(Nc3ccc(C)cc3)c3ccccc3C2=O)cc1	none
COC(=O)c1ccccc1-c1c2ccc(=N)cc-2oc2cc(N)ccc12	OX1R antag-1 112, TAAR1 agonist active, OX1R antag-2 30, TAAR1 antagonist 105, CHO parental Ca 102 (no result: GPR7 antagonist)
C[C@@H]1CN(c2ccc(N3CCN(C(=O)OC(C)(C)C)C[C@H]3C)cc2C#N)CCN1Cc1ccccc1	none (no result: OX1R antag-1, GPR7 antagonist, OX1R antag-2, CHO parental Ca)
COc1ccc(S(=O)(=O)N2CCCOC2CNC(=O)C(=O)NCCc2ccco2)cc1C (centres undefined)	OX1R antag-2 70
COc1ccc(N2CCN(C(=O)C3CCN(C(=O)c4ccc([N+](=O)[O-])cc4)CC3)CC2)cc1	OX1R antag-2 51
Nc1[nH]c(C(=O)c2ccccc2)c(-c2cccc(C(F)(F)F)c2)c1C(=O)c1c[nH]c2ccccc12	none (no result: OX1R antag-1, GPR7 antagonist, OX1R antag-2, CHO parental Ca)
O=C(CCCc1c[nH]c2ccccc12)NCCc1c[nH]c2ccccc12	OX1R antag-2 48.8
Cc1cc(C)c2c(=O)n3c(nc2c1)C(Cc1ccc(O)cc1)NC(=O)c1cc2ccccc2cc1-3 (centres undefined)	none (no result: OX1R antag-1, GPR7 antagonist, OX1R antag-2, CHO parental Ca)
CCOC(=O)CNC(=O)CSc1ncnc2c1cnn2-c1ccc(Cl)cc1	none
Cc1ccc(S(=O)(=O)N2Cc3ccccc3CC2C(=O)NC(C)(C)C)cc1 (centres undefined)	OX1R antag-2 27
c1ccc2[nH]c(CSc3nc4ccccc4s3)nc2c1	OX1R antag-2 72
Cc1cc(N/N=C/c2ccccc2)nc(N)n1	TAAR1 agonist 41
CCc1nc(C)cn1S(=O)(=O)c1cc(C)c(OC)cc1C	none
O=C(N/N=C/C(Br)=C/c1ccccc1)c1cnccn1	none
CCOC(=O)[C@]12CCCC=C1N(Cc1ccco1)C(=O)[C@H](CC(=O)NCCCN1CCCC1=O)C2	none (no result: OX1R antag-1, GPR7 antagonist, OX1R antag-2, CHO parental Ca)
CN(C)c1ccc(CC(=O)N2CCCC(c3cc(C(=O)Nc4ccc5c(c4)OCO5)no3)C2)cc1 (centres undefined)	none (no result: OX1R antag-1, GPR7 antagonist, OX1R antag-2, CHO parental Ca)
CC(C)c1[nH]nc2c1C(c1ccc(F)cc1)N(Cc1ccccc1)C2=O (centres undefined)	none (no result: OX1R antag-1, GPR7 antagonist, OX1R antag-2, CHO parental Ca)
O=C(CSCC(=O)NC1CC1)Nc1ccc2ccccc2c1	GPR7 antagonist 20 (no result: OX1R antag-1, OX1R antag-2, CHO parental Ca)
CC1Cc2ccccc2N1C(=O)C1CCCCN1S(=O)(=O)c1ccccc1 (centres undefined)	OX1R antag-2 49
O=C(N/N=C/c1ccc([N+](=O)[O-])o1)c1ccc(NS(=O)(=O)c2cccs2)cc1	OX1R antag-2 45
COc1ccc(C)cc1NC(=O)C1CCCCN1S(=O)(=O)c1ccccc1 (centres undefined)	OX1R antag-2 66 (no result: GPR7 antagonist)
CCOC(=O)N1CCN(C(=O)C2CCN(C(=O)c3ccc([N+](=O)[O-])cc3)CC2)CC1	OX1R antag-2 55
COCCNC(=O)C1(C)CCN(C(=O)COc2ccc(Cl)cc2Cl)C1 (centres undefined)	none (no result: OX1R antag-1, GPR7 antagonist, OX1R antag-2, CHO parental Ca)
O=C1C2C3C=CC(C3)C2C(=O)N1c1ccncc1 (centres undefined)	none
COc1cc(NC(=O)C2CCN(S(=O)(=O)c3cccs3)CC2)cc(OC)c1	OX1R antag-2 51.2 (no result: GPR7 antagonist)
c1ccc2[nH]c(CCCCc3nc4ccccc4[nH]3)nc2c1	TAAR1 agonist 38
O=C(O)CNc1nc(-c2ccccc2)nc2ccccc12	none
CN(C)c1ccc(/C=C(\C#N)c2ccccc2)cc1	none (no result: OX1R antag-1, TAAR1 agonist, OX1R antag-2, TAAR1 antagonist, CHO parental Ca)
NC(=O)c1ccc(SCC(=O)OCC(=O)N2CCN(C(=O)c3ccco3)CC2)c([N+](=O)[O-])c1	OX1R antag-2 58 (no result: GPR7 antagonist)
C[C@@H]1C(=O)OC[C@H]1NC(=O)OCc1ccccc1	none (no result: GPR7 antagonist)
COc1ccc(CN=Cc2[nH]c3ccc(Br)c(Cl)c3c2O)cc1	TAAR1 antagonist 106
O=C(c1ccncc1)N1CCN(S(=O)(=O)c2ccccc2Br)CC1	none (no result: GPR7 antagonist)
CC(=O)Nc1ccc(N=Cc2c(O)c3ccccc3oc2=O)cc1	none (no result: OX1R antag-1, OX1R antag-2, CHO parental Ca)
COc1ccc(CN2C[C@H]3CON(C)[C@H]3C[C@H]2c2ccc(-c3ccccc3)cc2)cc1	none (no result: OX1R antag-1, GPR7 antagonist, OX1R antag-2, CHO parental Ca)
O=[N+]([O-])c1ccc(O)c(/C=N/Nc2ccccn2)c1	OX1R antag-1 75, TAAR1 agonist 45, TAAR1 antagonist 73, CHO parental Ca 87
COc1cc(NC(=O)c2cccs2)c(OC)cc1NC(=O)CCC(=O)Nc1ccc2ncccc2c1	TAAR1 antagonist 53 (no result: OX1R antag-1, OX1R antag-2, CHO parental Ca)
Cc1ccc(C)c(S(=O)(=O)N2CCCOC2CNC(=O)C(=O)NCCc2ccco2)c1 (centres undefined)	OX1R antag-2 63
COc1ccc(-c2nc(NC(=O)c3[nH]c(C)c(C(C)=O)c3C)sc2C)cc1	TAAR1 agonist 46, TAAR1 antagonist 88
CCc1ccc2[nH]c3nc(N/N=C/c4ccc(O)cc4O)nnc3c2c1	OX1R antag-2 74
C=CCn1c(SCC(=O)Nc2ccc3c(c2)OCO3)nnc1-c1cc(Br)ccc1O	OX1R antag-2 65
CCC(CO)[n+]1c(C)cc(/C=C2\Sc3ccccc3N2Cc2ccccc2)cc1C (centres undefined)	CHO parental Ca 41
CCOC(=O)C1CCCN(C(=O)c2cc(C#N)cs2)CC1 (centres undefined)	none (no result: OX1R antag-1, GPR7 antagonist, OX1R antag-2, CHO parental Ca)
CC(=O)c1cccc(NC(=O)C2CCCN2S(=O)(=O)c2cccc3cccnc23)c1 (centres undefined)	OX1R antag-2 67
O=C(Nc1ccc(C(F)(F)F)cc1)C1CCCN1S(=O)(=O)c1cccc2cccnc12 (centres undefined)	OX1R antag-2 36
Cc1ccc(CNc2nc(N)c([N+](=O)[O-])c(NCCO)n2)cc1	none
CCOc1ccc(C(=O)NCC(=O)NCC(c2ccco2)N2CCCCC2)cc1 (centres undefined)	none (no result: GPR7 antagonist)
CS(=O)(=O)c1ccc(OCCCN2CCC(C(O)(c3ccccc3)c3ccccc3)CC2)cc1	none (no result: OX1R antag-1, GPR7 antagonist, OX1R antag-2, CHO parental Ca)
COC(=O)C1=C(C)N(C)C(=NCc2ccc3c(c2)OCO3)NC1c1ccc(F)cc1 (centres undefined)	none (no result: OX1R antag-1, GPR7 antagonist, OX1R antag-2, CHO parental Ca)
OCCN1CCN(c2nccn3ccnc23)CC1	none (no result: OX1R antag-1, GPR7 antagonist, OX1R antag-2, CHO parental Ca)
Cc1cc(C)cc(-n2ccnc2SCC(=O)O)c1	GPR7 antagonist 30
Cc1ccc(-n2ncc3c(=O)n(CC(=O)N(C(C)C)C(C)C)cnc32)cc1	none
COc1ccc(/C=N/Nc2cn[nH]c(=O)c2Cl)cc1	TAAR1 agonist 41.1

Bioassay records (PubChem)
